Experimental data taken from ChEMBL document CHEMBL1141333, “Molecular-targeted antitumor agents. 15. Neolamellarins from the marine sponge Dendrilla nigra inhibit hypoxia-inducible factor-1 activation and secreted vascular endothelial growth factor production in breast tumor cells” (J Nat Prod, 2007).
Calls of active or inactive are those of the source. The rule behind the calls is not given here.

Legend:
T47D [1] = test: Antiproliferative activity against human T47D cells under normoxic conditions at 1 uM after 48 hrs; format: functional
In short: (§1)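 T47D proliferation/viability measured by Neutral Red; % inhibition = [1 − OD540(treated)/OD540(control)] × 100. Hypoxic exposure was 1% O2 for 16 or 48 h, with compounds at up to 10 μM. Normoxic incubation was 48 h. Compounds were dissolved as 4 mM DMSO stocks.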

T47D [2] = test: Antiproliferative activity against human T47D cells under normoxic conditions at 10 uM after 48 hrs; format: functional; in short: as §1
[3] = Inhibition of HIF1 activation in T47D cells by reporter gene assay; format: cell-based; conditions: Homo sapiens
In short: (§2)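 Transfected T47D luciferase reporter for HIF-1. HIF-1 was induced either by hypoxia (1% O2) or by 1,10-phenanthroline (10 μM) during compound treatment. Luciferase activity was read out and concentration-response was tested at 1, 3 and 10 μM. Compounds came from 4 mM DMSO stocks. Emetine at 1 μM was the positive control.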

T47D [4] = test: Inhibition of HIF1 activation in T47D cells at 10 uM by reporter gene assay; format: cell-based; conditions: Homo sapiens; in short: as §2
T47D [5] = test: Antiproliferative activity against human T47D cells under hypoxic conditions upto 10 uM after 16 to 48 hrs by neutral red assay; format: functional; in short: as §1
[6] = Inhibition of 1,10-phenanthroline-induced HIF1 activation in T47D cells by reporter gene assay; format: cell-based; conditions: Homo sapiens; in short: as §2
T47D [7] = test: Inhibition of hypoxia-induced VEGF protein level in T47D cells at 10 uM by ELISA; format: functional, Homo sapiens; set-up: scale not given: the % may be the effect or the level left
In short: (§3)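 Exponentially grown T47D cells were exposed to compound for 16 h under hypoxia (1% O2) or 1,10-phenanthroline (10 μM). Secreted VEGF in conditioned media was measured by ELISA. Cells were lysed and lysate protein was measured by Micro BCA; VEGF was normalized to lysate protein. Triplicate wells, mean ± SD.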

T47D [8] = test: Inhibition of hypoxia-induced VEGF protein level in T47D cells at 3 uM by ELISA; format: functional, cell-based; conditions: Homo sapiens; in short: as §3
T47D [9] = test: Inhibition of 1,10-phenanthroline-induced VEGF protein level in T47D cells at 10 uM by ELISA; format: functional, Homo sapiens; set-up: scale not given: the % may be the effect or the level left; in short: as §3
T47D [10] = test: Antiproliferative activity against human T47D cells under normoxic conditions after 48 hrs; format: functional, cell-based; in short: as §1
T47D [11] = test: Inhibition of 1,10-phenanthroline-induced HIF1 activation in T47D cells at 10 uM by reporter gene assay; format: cell-based; set-up: scale not given: the % may be the effect or the level left; conditions: Homo sapiens; in short: as §2

Structure (SMILES)	Activity (T47D [1]) [%]	Activity (T47D [2]) [%]	IC50 [3] [µM]	inhibition (T47D [4]) [%]	Activity (T47D [5]) [%]	IC50 [6] [µM]	Activity (T47D [7]) [%]	Activity (T47D [8])	Activity (T47D [9]) [%]	Activity (T47D [10])	Activity (T47D [11]) [%]
O=C(C(O)c1ccc(O)cc1)n1cc(-c2ccc(O)cc2)c(-c2ccc(O)cc2)c1 (racemic) [7-(R/S)-HYDROXYLAMELLARIN A]	-8	34	1.9	98	<20	3.7	87	inactive	33	–	–
O=C(Cc1ccc(O)cc1)N1C(=O)C(c2ccc(O)cc2)=C(c2ccc(O)cc2)C1O (stereo unspecified) [5-HYDROXYNEOLAMELLARIN B]	–	–	–	22	<20	–	–	–	–	inactive	33
O=C(Cc1ccc(O)cc1)n1cc(-c2ccc(O)cc2)c(-c2ccc(O)cc2)c1 [NEOLAMELLARIN A]	–	–	–	26	<20	–	–	–	–	inactive	58
O=C(Cc1ccc(O)cc1)N1CC(c2ccc(O)cc2)=C(c2ccc(O)cc2)C1=O [NEOLAMELLARIN B]	–	–	–	23	<20	–	–	–	–	inactive	42
